Test results published in the array DNA melting data of Ke et al. (doi:10.1101/2024.01.08.574731).

Legend:
[1] = folding enthalpy; higher = less favourable; fluorescence melt of hairpins on a sequencing array, two-state fit; details: sodium 0.088 M
Summary of the method: (§1)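 Cy3 signals were normalised both to pre-quench Cy3 and to control constructs. They came from library hairpins carrying annealed Cy3 and quencher oligos on a sequenced MiSeq flow cell, imaged in 50 mM Na-HEPES pH 8.0, 25 mM NaCl, in 2.5 °C steps up to 60 °C. Bootstrapped two-state fits gave melting temperature and folding enthalpy, and four replicates were combined by inverse variance. Fitted temperatures were then raised by 9.35 °C to match UV melts.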

[2] = melting temperature; fluorescence melt of hairpins on a sequencing array, two-state fit, raised by 9.35 °C to match UV melts; details: sodium 0.088 M
Summary of the method: as §1

Sequence | folding enthalpy [1] [kJ/mol] | Tm [2] [°C]
GCGAGGGGAAACTCTCGC (((((.(....).))))) | -168 | 58
GAGAGCGAAAGCTGCCTC ((((((....)))..))) | -46.4 | 27.4
GATCAAGTTTTTGATC ((((((....)))))) | -151 | 45.5
GACACCGAAAGGTACGTC ((((((....)))..))) | -58.9 | 35.8
GATCAATCTGTTGATC ((((((....)))))) | -147 | 45.6
GCCCATACGAAAGTAGGC (((..(((....)))))) | -87.1 | 41.5
CGGTCGGAAACGAGCCG ((((((....))).))) | -90.3 | 51.2
GAAAAGACGAAAGTCTTC (((..(((....)))))) | -49.2 | 35.6
GGGGTGGGAAACTGCCCC ((((..(....)..)))) | -126 | 51.7
GCGTCCGAAAGGACACGC ((((((....)))..))) | -61 | 60
GCGGCTGGAAACAGCTGC ((.((((....)))).)) | -163 | 63.6
GGGCAGCCGAAAGGCCCC (((..(((....)))))) | -63 | 48.1
GGCCACGAAAGTGTTGCC ((((((....)))..))) | -70 | 49.9
GCATCACCGAAAGGTTGC (((..(((....)))))) | -80 | 37.4
GCGTACGAAAGTAGACGC ((((((....)))..))) | -106 | 51.8
GTGACGGCGAAAGCCCAC (((..(((....)))))) | -50.7 | 44.3
GGAGCCCGAAAGGGTCC (((.(((....)))))) | -79.1 | 59.9
GATTGGCGAAAGCCTATC (((.(((....))).))) | -82.8 | 48.8
GGGTACGGAAACGTGCTC (.(.(((....))).).) | -89.9 | 43.1
GTAGCCGGAAACGGCCAC ((.((((....)))).)) | -42.6 | 39.5
GGTACCCGAAAGGGAACC (((.(((....))).))) | -112 | 59.7
GGAAAGGGAAACCTCTCC (((.(((....))).))) | -61.7 | 33
GGCGCAGGAAACTGCGTC (.(((((....))))).) | -86.2 | 66.1

Sequence | folding enthalpy [1] [kJ/mol] | Tm [2] [°C]
GACTCCGAAAGGATTGTC ((((((....)))..))) | -68.2 | 36.8
GCATGTTCGAAAGAATGC (((..(((....)))))) | -100 | 30.8
GCGAGTCCGAAAGGACGC (((..(((....)))))) | -38.7 | 53
GATCTGGTTGCAGATC ((((((....)))))) | -179 | 51.1
GGATGGCGAAAGCCTCC (((.(((....)))))) | -77.6 | 55.6
GTACTTCGAAAGAAATAC (((.(((....))).))) | -71.3 | 29.3
GATCTTCACAAAGATC ((((((....)))))) | -121 | 44.9
GTAGGCCGAAAGGCTAC (((.(((....)))))) | -63.1 | 50.6
GGCACCGAAAGGTAAGCC ((((((....)))..))) | -146 | 52.6
GTCGTAGGAAACTACGGC (.(((((....))))).) | -152 | 52.8
CTGTCGAAAGACAG (((((....))))) | -89.2 | 67.5
GGCACGTCGAAAGACGCC (((..(((....)))))) | -46 | 40.7
GTCGATGCGAAAGCAGAC (((..(((....)))))) | -67.2 | 46
GGCAGGGGAAACCCTACC ((.((((....)))).)) | -111 | 43.7
GTTGTAGAAATACAAC ((((((....)))))) | -135 | 47.5
GTAGGCGAAAGCCTTTAC ((((((....)))..))) | -36.2 | 24.7
GCATCGGGAAACCGGTGC (((.(((....))).))) | -186 | 59.1
CGCTATCGGAAACGAGCG (((..(((....)))))) | -113 | 41.8
GCGGAAGGAAACTTTCGC (((.(((....))).))) | -151 | 53
GCGTTCTGACGC ((((....)))) | -105 | 55.3
GCTAGCGAAAGCTTCAGC ((((((....)))..))) | -45.7 | 39.1
GTGGGCCGAAAGGCCAC (((.(((....)))))) | -44.8 | 64.9
GGGATGGGAAACTGTCCC ((((..(....)..)))) | -131 | 43.5
